Reference: ChEMBL document CHEMBL5724801, “EUbOPEN Chemogenomics Library - Multiplex” (2024)
Values joined by “and” are separate entries in the source; they are usually repeats but may differ in a detail not shown here. Equal values may be shown once.

Tested on: Fibroblast
Assay: Multiplex assay against human fibroblast
Type: toxicity, cell-based
How it was run: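 Live cells carried four stains from seeding: Hoechst33342, BioTracker Green Microtubule Cytoskeleton Dye, MitoTracker Red and Annexin V Alexa Fluor 680. They were imaged on a CQ1 microscope at 37°C and 5% CO2 after compound addition. Using CellPathfinder machine-learning gating, cells were split into Hoechst high-intensity objects or normal cells, normal cells into healthy, pyknosed or fragmented nuclei, and pyknosed cells into mitotic or apoptotic; tubulin, mitochondrial-mass and membrane-permeability phenotypes are per cents of healthy-nucleus cells.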

[1] = 12 h, 1 µM, compound concentration 1 uM
[2] = 12 h, 10 µM, compound concentration 10 uM
[3] = 24 h, 1 µM, compound concentration 1 uM
[4] = 24 h, 10 µM, compound concentration 10 uM
[5] = 48 h, 1 µM, compound concentration 1 uM
[6] = 48 h, 10 µM, compound concentration 10 uM

For `Cl.O=S(=O)(c1cccc2c(I)cccc12)N1CCCNCC1`, the “Population Apoptotic (%)” value [1] was 20.93% and 13.51%, the “Population Fragmented Nuclei (%)” value [1] was 13.23% and 4.19% and the “Population Healthy Nuclei (%)” value [1] was 64.02% and 76.44%. For the same molecule, the “Population Hoechst High Intensity Objects (%)” value [1] was 0%, the “Population Membrane Permeable-Phenotype (%)” value [1] was 4.96% and 4.79% and the “Population Mitochondria Different-Phenotype (%)” value [1] was 9.92% and 6.85%. For the same molecule, the “Population Mitotic Cells (%)” value [1] was 79.07% and 86.49%, the “Population Normal (%)” value [1] was 100% and the “Population Pyknosed Nuclei (%)” value [1] was 22.75% and 19.37%. The “Population Tubulin-Different-Phenotype (%)” value [1] was 14.88% and 28.08%, the “Total Cell Count” value [1] was 189 and 191 and the “Population Fragmented Nuclei (%)” value [2] was 9.25% and 6.27%. The “Population Healthy Nuclei (%)” value [2] was 60.69% and 61.18%, the “Population Hoechst High Intensity Objects (%)” value [2] was 0% and the “Population Membrane Permeable-Phenotype (%)” value [2] was 5.71% and 3.85%. For the same molecule, the “Population Mitochondria Different-Phenotype (%)” value [2] was 15.24% and 15.38%, the “Population Mitotic Cells (%)” value [2] was 94.23% and 67.47% and the “Population Normal (%)” value [2] was 100%. The “Population Pyknosed Nuclei (%)” value [2] was 30.06% and 32.55%, the “Population Tubulin-Different-Phenotype (%)” value [2] was 25.71% and 55.13% and the “Total Cell Count” value [2] was 173 and 255. For the same molecule, the “Population Apoptotic (%)” value [3] was 7.89% and 13.64%, the “Population Fragmented Nuclei (%)” value [3] was 8.84% and 7.04% and the “Population Healthy Nuclei (%)” value [3] was 73.49% and 81.91%. The “Population Hoechst High Intensity Objects (%)” value [3] was 0%, the “Population Membrane Permeable-Phenotype (%)” value [3] was 4.43% and 3.07% and the “Population Mitochondria Different-Phenotype (%)” value [3] was 6.33% and 6.13%. For the same molecule, the “Population Mitotic Cells (%)” value [3] was 92.11% and 86.36%, the “Population Normal (%)” value [3] was 100% and the “Population Pyknosed Nuclei (%)” value [3] was 17.67% and 11.06%. For the same molecule, the “Population Tubulin-Different-Phenotype (%)” value [3] was 16.46% and 28.22%, the “Total Cell Count” value [3] was 215 and 199 and the “Population Apoptotic (%)” value [4] was 11.9% and 25.45%. For the same molecule, the “Population Fragmented Nuclei (%)” value [4] was 8.42% and 3.61%, the “Population Healthy Nuclei (%)” value [4] was 69.47% and 76.53% and the “Population Hoechst High Intensity Objects (%)” value [4] was 0%. The “Population Membrane Permeable-Phenotype (%)” value [4] was 3.79% and 5.66%, the “Population Mitochondria Different-Phenotype (%)” value [4] was 9.85% and 15.57% and the “Population Mitotic Cells (%)” value [4] was 88.1% and 74.55%. For the same molecule, the “Population Normal (%)” value [4] was 100%, the “Population Pyknosed Nuclei (%)” value [4] was 22.11% and 19.86% and the “Population Tubulin-Different-Phenotype (%)” value [4] was 34.85% and 63.21%. The “Total Cell Count” value [4] was 190 and 277, the “Population Apoptotic (%)” value [5] was 25% and 33.33% and the “Population Fragmented Nuclei (%)” value [5] was 8.44% and 10.78%. The “Population Healthy Nuclei (%)” value [5] was 86.5% and 83.33%, the “Population Hoechst High Intensity Objects (%)” value [5] was 0% and the “Population Membrane Permeable-Phenotype (%)” value [5] was 1.46% and 7.06%. The “Population Mitotic Cells (%)” value [5] was 75% and 66.67%, the “Population Normal (%)” value [5] was 100% and the “Population Pyknosed Nuclei (%)” value [5] was 5.06% and 5.88%. The “Total Cell Count” value [5] was 237 and 204, the “Population Apoptotic (%)” value [6] was 25% and 50% and the “Population Healthy Nuclei (%)” value [6] was 74.48% and 87.96%. For the same molecule, the “Population Hoechst High Intensity Objects (%)” value [6] was 0%, the “Population Membrane Permeable-Phenotype (%)” value [6] was 0.56% and 9.13% and the “Population Mitochondria Different-Phenotype (%)” value [6] was 10.11% and 9.51%. For the same molecule, the “Population Mitotic Cells (%)” value [6] was 75% and 50%, the “Population Normal (%)” value [6] was 100% and the “Population Pyknosed Nuclei (%)” value [6] was 8.37% and 7.36%. The “Population Tubulin-Different-Phenotype (%)” value [6] was 19.1% and 53.99% and the “Total Cell Count” value [6] was 239 and 299.

`Cc1[nH]nc2ccc(-c3cncc(OCC(N)Cc4c[nH]c5ccccc45)c3)cc12` (stereo unspecified) was tested, and the “Population Apoptotic (%)” value [1] was 18.11% and 24.66%, the “Population Fragmented Nuclei (%)” value [1] was 16.11% and 10.36% and the “Population Healthy Nuclei (%)” value [1] was 41.28% and 56.76%. The “Population Hoechst High Intensity Objects (%)” value [1] was 0%, the “Population Membrane Permeable-Phenotype (%)” value [1] was 3.25% and 3.97% and the “Population Mitochondria Different-Phenotype (%)” value [1] was 17.07% and 15.08%. For the same molecule, the “Population Mitotic Cells (%)” value [1] was 81.89% and 75.34%, the “Population Normal (%)” value [1] was 100% and the “Population Pyknosed Nuclei (%)” value [1] was 42.62% and 32.88%. For the same molecule, the “Population Tubulin-Different-Phenotype (%)” value [1] was 23.58% and 29.37%, the “Total Cell Count” value [1] was 298 and 222 and the “Population Apoptotic (%)” value [2] was 73.46% and 80.82%. For the same molecule, the “Population Fragmented Nuclei (%)” value [2] was 20.65% and 12.77%, the “Population Healthy Nuclei (%)” value [2] was 11.29% and 2.66% and the “Population Hoechst High Intensity Objects (%)” value [2] was 0% and 0.27%. For the same molecule, the “Population Membrane Permeable-Phenotype (%)” value [2] was 2.86% and 10%, the “Population Mitochondria Different-Phenotype (%)” value [2] was 5.71% and 10% and the “Population Mitotic Cells (%)” value [2] was 26.54% and 19.18%. For the same molecule, the “Population Normal (%)” value [2] was 100% and 99.73%, the “Population Pyknosed Nuclei (%)” value [2] was 68.06% and 84.57% and the “Population Tubulin-Different-Phenotype (%)” value [2] was 22.86% and 10%. The “Total Cell Count” value [2] was 310 and 377, the “Population Apoptotic (%)” value [3] was 27.83% and 30.77% and the “Population Fragmented Nuclei (%)” value [3] was 13.42% and 3.92%. The “Population Healthy Nuclei (%)” value [3] was 47.99% and 64.22%, the “Population Hoechst High Intensity Objects (%)” value [3] was 0% and the “Population Membrane Permeable-Phenotype (%)” value [3] was 0.7% and 2.29%. The “Population Mitochondria Different-Phenotype (%)” value [3] was 10.49% and 14.5%, the “Population Mitotic Cells (%)” value [3] was 72.17% and 69.23% and the “Population Normal (%)” value [3] was 100%. For the same molecule, the “Population Pyknosed Nuclei (%)” value [3] was 38.59% and 31.86%, the “Population Tubulin-Different-Phenotype (%)” value [3] was 18.88% and 22.14% and the “Total Cell Count” value [3] was 298 and 204. The “Population Apoptotic (%)” value [4] was 65.94% and 93.38%, the “Population Fragmented Nuclei (%)” value [4] was 25.98% and 13.12% and the “Population Healthy Nuclei (%)” value [4] was 19.69% and 18.55%. The “Population Hoechst High Intensity Objects (%)” value [4] was 0%, the “Population Membrane Permeable-Phenotype (%)” value [4] was 10% and 14.63% and the “Population Mitochondria Different-Phenotype (%)” value [4] was 6% and 7.32%. For the same molecule, the “Population Normal (%)” value [4] was 100%, the “Population Pyknosed Nuclei (%)” value [4] was 54.33% and 68.33% and the “Population Tubulin-Different-Phenotype (%)” value [4] was 24% and 48.78%. The “Total Cell Count” value [4] was 254 and 221, the “Population Apoptotic (%)” value [5] was 32.98% and 38.18% and the “Population Fragmented Nuclei (%)” value [5] was 11.28% and 7.22%. For the same molecule, the “Population Healthy Nuclei (%)” value [5] was 53.38% and 64.43%, the “Population Hoechst High Intensity Objects (%)” value [5] was 0% and the “Population Membrane Permeable-Phenotype (%)” value [5] was 0% and 3.2%. The “Population Mitochondria Different-Phenotype (%)” value [5] was 17.61% and 10.4%, the “Population Mitotic Cells (%)” value [5] was 67.02% and 61.82% and the “Population Normal (%)” value [5] was 100%. The “Population Pyknosed Nuclei (%)” value [5] was 35.34% and 28.35%, the “Population Tubulin-Different-Phenotype (%)” value [5] was 13.38% and 9.6% and the “Total Cell Count” value [5] was 266 and 194. For the same molecule, the “Population Apoptotic (%)” value [6] was 40.43% and 95.45%, the “Population Fragmented Nuclei (%)” value [6] was 31.02% and 56.65% and the “Population Healthy Nuclei (%)” value [6] was 47.22% and 30.64%. For the same molecule, the “Population Hoechst High Intensity Objects (%)” value [6] was 0%, the “Population Membrane Permeable-Phenotype (%)” value [6] was 5.88% and 11.32% and the “Population Mitochondria Different-Phenotype (%)” value [6] was 31.37% and 37.74%. The “Population Normal (%)” value [6] was 100%, the “Population Pyknosed Nuclei (%)” value [6] was 21.76% and 12.72% and the “Population Tubulin-Different-Phenotype (%)” value [6] was 35.29% and 66.04%. For the same molecule, the “Total Cell Count” value [6] was 216 and 173.
